Screening data deposited in PubChem by Johns Hopkins Ion Channel Center.
KCNK9 inh: human KCNK9 channel inhibition | HEK293 KCNK9, FluxOR thallium flux fluorescence; active compounds read low | B-score at 10 µM | hit rate 1.2% among 310,000;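 active = ratio B-score over 3 SD below the library mean, with starting fluorescence within 5 SD of its mean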;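 note: negative B-score means less thallium flux so channel inhibition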
KCNK3 block: human KCNK3 channel inhibition, primary screen; hit rate 0.84% among 340,000; CHO-KCNK3 thallium flux, FluxOR fluorescence; active compounds read low; B-score at 10 µM;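 active = B-score under library mean minus 4 SD, starting fluorescence ratio at most library mean plus 5 SD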;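 note: more negative B-score means stronger inhibition of thallium flux through KCNK3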
KCNQ1 pot: human KCNQ1 channel potentiation or activation. P51787. CHO-K1 KCNQ1, thallium flux FluxOR fluorescence; active compounds read high. B-score at 10 µM. hit rate 0.35% among 310,000. AID 2648;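 active = fluorescence ratio B-score, a plate-corrected score, at least three library SD, with initial intensity B-score within 5 SD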
Target sequence (P51787 whole entry, looked up): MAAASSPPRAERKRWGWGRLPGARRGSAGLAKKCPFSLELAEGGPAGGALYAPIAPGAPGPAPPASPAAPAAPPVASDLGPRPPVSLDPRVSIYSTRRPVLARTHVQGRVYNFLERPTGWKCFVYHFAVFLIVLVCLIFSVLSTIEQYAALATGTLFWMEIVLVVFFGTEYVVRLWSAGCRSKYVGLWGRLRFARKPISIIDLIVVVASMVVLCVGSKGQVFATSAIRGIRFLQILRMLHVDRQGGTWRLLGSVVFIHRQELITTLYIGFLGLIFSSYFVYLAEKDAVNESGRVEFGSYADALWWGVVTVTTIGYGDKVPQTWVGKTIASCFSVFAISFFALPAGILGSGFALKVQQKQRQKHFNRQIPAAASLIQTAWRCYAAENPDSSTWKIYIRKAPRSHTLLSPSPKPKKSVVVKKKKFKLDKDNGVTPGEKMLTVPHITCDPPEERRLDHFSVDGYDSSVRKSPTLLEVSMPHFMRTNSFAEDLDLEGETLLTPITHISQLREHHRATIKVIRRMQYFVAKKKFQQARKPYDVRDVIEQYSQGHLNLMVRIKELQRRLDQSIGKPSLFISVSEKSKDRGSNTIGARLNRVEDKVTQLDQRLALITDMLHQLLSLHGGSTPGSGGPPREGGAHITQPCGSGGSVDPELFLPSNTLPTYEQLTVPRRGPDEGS
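Test system: CHO-K1 cells stably expressing KCNQ1 / Medium: assay buffer / Also added: depolarizing K+/Tl+ stimulus, K2SO4 and Tl2SO4 each 12.5 mM in 5x stock / Incubation: 90 min dye loading and 20 min compound exposure, both at room temperature / Signal: thallium influx via FluxOR fluorescence, kinetic imaging / Evaluation: B score of baseline-normalized fluorescence ratio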
hERG rescue: compounds protecting human hERG from proarrhythmic drug block; activation (rescue from dofetilide block), less the hit threshold, % at 10 µM; hit rate 0.51% among 310,000; CHO-hERG, FluxOR thallium flux, dofetilide IC70 present; Q12809;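 active = activation above the mean of controls blocked by dofetilide plus 5 SD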;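 note: thallium influx through hERG after potassium depolarization seen as dye fluorescence rise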
KCNQ1 block: inhibitors of human KCNQ1 potassium channel; P51787; CHO-K1 KCNQ1, FluxOR thallium flux fluorescence; active compounds read high; B-score at 10 µM; hit rate 1.3% among 310,000; AID 2642;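 active = compounds whose thallium flux B-score, printed positive for inhibition, exceeds three library SD while starting fluorescence stays within three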;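 note: channel opened by potassium depolarization with thallium stimulus after 20 min compound exposure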
KCNK3 confirm: human KCNK3 channel inhibition, confirmation assay; ratio percent of control, % at 10 µM; hit rate 99% among 2,400; CHO-KCNK3 thallium flux, FluxOR fluorescence; 0% buffer, 100% carvedilol maximal block; shares compounds with KCNK3 block;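 active = ratio percent of control, averaged over triplicates, above buffer control mean plus 5 SD, cut at about 64% in these data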;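 note: ratio is the fluorescence rise from min to max over baseline after thallium stimulus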
KCNK3 uninduced: activity in cells without induced KCNK3 expression; shares compounds with KCNK3 block; non-induced KCNK3 parental cells, FluxOR thallium flux; active compounds read low; thallium flux ratio (lower = more inhibition) at 10 µM; hit rate 40% among 2,400;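 active = thallium flux ratio, averaged over three wells, more than 5 SD below the buffer control mean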;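 note: host cells are CHO cells without KCNK3 induction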
A number is an active result; – = inactive; · = not tested or not shown. A selection: hits, their analogues and other compounds. The true share with any hit is near 3.1%.

SMILES | KCNK9 inh | KCNK3 block | KCNQ1 pot | hERG rescue | KCNQ1 block | KCNK3 confirm | KCNK3 uninduced
Cc1ccc2nsnc2c1S(=O)(=O)Nc1ccccc1C(=O)O | – | – | – | – | – | · | ·
CCc1cc2c(=O)n(Cc3ccco3)c(SCC(=O)N(C)C3CCS(=O)(=O)C3)nc2s1 (stereo unspecified) | – | -9.9 | – | – | – | 100 | –
Cc1ccc(NC(=O)COC(=O)c2nn(C)c(=O)c3ccccc23)cc1F | · | – | · | · | · | · | ·
CCCOc1ccc(C2NC(=S)NC(C)=C2C(=O)c2ccccc2)cc1OC (stereo unspecified) | – | -9.8 | – | – | – | 97 | –
CCC1CCCCN1CCCNC(=O)c1cc2c(=O)oc3ccc(C)cc3c2s1 (stereo unspecified) | – | – | – | – | – | · | ·
C#CCN1C=CC(=O)[C@@H](OC(=O)NCCC)[C@H]1c1ccccc1Br | · | – | · | · | · | · | ·
O=C(N/C(=C\c1cccc([N+](=O)[O-])c1)C(=O)N1CCOCC1)c1cccc(Br)c1 | – | – | – | – | – | · | ·
O=C1C2C3C=CC(C4CC34)C2C(=O)N1c1cccc2ccccc12 (stereo unspecified) | – | – | – | – | – | · | ·
Cc1ccc2nc(SCC(=O)N3CCCc4ccccc43)nc(=O)n2c1 | · | – | · | · | · | · | ·
c1ccc2c(-c3c[nH]c4ccccc34)c3ccccc3nc2c1 | – | -10 | – | – | – | 123 | –
CC1CN2C(c3ccc([N+](=O)[O-])cc3)=CSC2=N1 (stereo unspecified) | – | – | – | – | – | · | ·
CN(C)C(=O)C(OC(=O)c1ccc2ccccc2n1)c1ccccc1 (stereo unspecified) | – | – | – | – | – | · | ·
CC1CCC(NC(=O)CSc2nncn2C)CC1 (stereo unspecified) | · | – | · | · | · | · | ·
CC(C)c1ccc(-c2noc(C3CCCN(C(=O)c4ccc(F)cc4F)C3)n2)cc1 (stereo unspecified) | – | -9.8 | – | – | – | 134 | 0.14
O=C(Nc1ccc(N2CCCC2)cc1)c1cccc(-c2cc3ccccc3oc2=O)c1 | – | -10 | – | – | – | 84 | –
CCCOC(=O)/C(=C\C=C\c1ccccc1)NC(=O)c1ccccc1 | – | -10 | – | – | – | 147 | 0.15
Cc1cccc2c1cnn2C(=O)CCC(=O)NCC(C)c1ccccc1 (stereo unspecified) | – | – | – | – | – | · | ·
CC1CN(C(=O)COc2ccc3ccccc3c2)CC(C)O1 (stereo unspecified) | · | – | · | · | · | · | ·
O=C(O)c1c(C(=O)O)c(-c2ccc(F)cc2)n2c1CCC2 | – | – | – | – | – | · | ·
O=C(Nc1cccc(-c2cn3c(n2)SCC3)c1)c1ccc2c(c1)OCO2 | – | -10.6 | – | – | – | 104.0 | –
COc1ccc(C(CC(=O)Nc2ccc(F)cc2)c2ccccc2)cc1 (stereo unspecified) | – | – | – | – | – | · | ·
O=C(Nc1ccc(S(=O)(=O)N2CCOCC2)cc1)c1cc(-c2cc(Cl)ccc2O)n[nH]1 | – | -8.75 | – | – | – | 128.0 | 0.134
CC1CC=C(O)C12OCC(C)(C)CO2 (stereo unspecified) | · | – | · | · | · | · | ·
CCCCc1nn(-c2cc(Cl)ccc2OC)c2c1C(=O)CCC2 | – | -9.2 | – | – | – | 96 | 0.16
Cc1cc(NC(=O)CSc2nc3c([nH]c4ccccc43)c(=O)n2-c2cccc(C(F)(F)F)c2)no1 | – | -11 | – | – | – | 92 | –
SMILES | KCNK9 inh | KCNK3 block | KCNQ1 pot | hERG rescue | KCNQ1 block | KCNK3 confirm | KCNK3 uninduced
Cc1ccc(S(=O)(=O)NCCC(=O)N2CCC(C(N)=O)CC2)cc1C | – | – | – | – | – | · | ·
CCOc1ccc(C(=O)n2cc(C(=O)OC)c3ccccc32)cc1 | – | -10.2 | – | – | – | 116.0 | 0.147
CC(CS(=O)(=O)c1ccccc1[N+](=O)[O-])N1CCOCC1 (stereo unspecified) | – | -9.13 | – | – | – | 84.0 | –
Cc1sc2nc(C3CC3)nc(N3CCN(C(=O)c4ccc(Cl)cc4)CC3)c2c1C | – | -13 | – | – | 6 | 96 | 0.15
CC(C(=O)N1CCc2ccccc21)N1CCN(Cc2ccccc2)CC1 (stereo unspecified) | – | – | – | – | – | · | ·
Cc1cs/c(=N\N=C\c2cccc([N+](=O)[O-])c2)n1Cc1ccco1 | – | – | – | – | – | · | ·
COc1ccc(NC(=O)c2cc3ccccc3cc2OC)cc1 | – | -11 | – | – | – | 112 | –
CC1CC(Nc2ccccc2)c2ccccc2N1C(=O)c1ccco1 (stereo unspecified) | – | -13.1 | – | – | – | 115.3 | –
CCOc1nc(SCCOc2ccccc2)nc(N(C)C)n1 | – | -9.6 | – | – | – | 98 | –
CC(=O)Nc1ccccc1-c1nc2ccc(C(=O)N3CCN(c4cccc(C)c4)C(C)C3)cc2[nH]c1=O (stereo unspecified) | – | – | – | – | – | · | ·
COc1ccc(CNC(=O)CN2C(=O)NC(Cc3ccccc3)(c3ccccc3)C2=O)cc1OC (stereo unspecified) | · | – | · | · | · | · | ·
CCN(CC(=O)Nc1ccc(OC)cc1)CC(=O)Nc1cccc(C#N)c1 | – | – | – | – | – | · | ·
O=C(c1ccc(COc2ccc(Cl)cc2)o1)N1CCN(Cc2ccc3c(c2)OCO3)CC1 | – | -9.8 | – | – | – | 146 | 0.11
CC(=O)Nc1ccc(C(=O)OCC(=O)NCc2ccc3c(c2)OCO3)cc1 | · | – | · | · | · | · | ·
O=C(Nc1ccc(F)cc1)c1nc2c(nnn2Cc2cccc3ccccc23)c(=O)[nH]1 | – | – | – | – | – | · | ·
CCCCc1nc(N2CCOCC2)c(C#N)c2c1CCCC2 | – | -11 | – | – | – | 108 | –
Cc1cc(C)cc(OCC(=O)NNC(=S)NC(=O)C2CC2)c1 | – | – | – | – | – | · | ·
COc1ccc(CC(=O)OCC(=O)NC2CCCCC2)cc1OC | · | – | · | · | · | · | ·
CC(=O)N1c2ccc(S(=O)(=O)N3CCC(C(=O)N4CCN(c5cc(Cl)ccc5C)CC4)CC3)cc2CC1C (stereo unspecified) | – | -9.5 | – | – | 6 | 108 | –
CC1CCN(C(=O)c2ccc(-c3ccccc3Cl)o2)CC1 | – | -9.18 | – | – | – | 122.7 | 0.14
Cc1cc(N2CCCC2)c(F)cc1/C=C\[N+](=O)[O-] | – | -10 | – | – | – | 128 | 0.099
CC1=C(C(=O)Nc2cccc(C(=O)NC(C)c3ccccc3)c2)SCCO1 (stereo unspecified) | – | -8.9 | – | – | – | 76 | –
c1ccc(Cn2nnnc2C(c2cccs2)N2CCCCCC2)cc1 (stereo unspecified) | – | -10 | – | – | – | 116 | 0.13
Cc1ccc(NC(=O)c2ccc3c(c2)C(=O)N(c2cc(C)ccc2C)C3=O)nc1 | – | – | – | – | – | · | ·
Cc1c(CCOC(=O)CC23CC4CC(CC(C4)C2)C3)sc[n+]1CC(=O)c1ccc(Br)cc1 | – | -10.4 | – | – | 6 | 118.7 | –
COc1ccc(CN(C)C(=O)c2ccc(OCC(=O)Nc3cccc(C(F)(F)F)c3)c(OC)c2)c(OC)c1 | – | – | – | – | – | · | ·
CN1CCN(c2sc(S(C)(=O)=O)nc2S(=O)(=O)c2ccc(Cl)cc2)CC1 | – | – | – | – | – | · | ·
O=C1N=c2ccccc2=C1c1sc(=S)n(NC(=O)c2cccc(O)c2)c1O | – | – | – | – | – | · | ·
CN(Cc1cccc([N+](=O)[O-])c1)Cc1cccc2ccccc12 | -6.8 | -11 | – | – | 6 | 114 | 0.15
